The source made the active and inactive calls. The rule behind the calls is not given here.
Key:
Rattus norvegicus = assay: Inhibition of 8-OH-DPAT-induced hyperlocomotory activity in Sprague-Dawley rat administered orally 60 mins before 8-OH-DPATchallenge; format: functional; settings: po
In short: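 Male Sprague-Dawley rats (250–350 g) dosed orally (5 mL/kg) at 0.03, 0.1 or 0.3 mg/kg or vehicle, 60 min before sc 8-OH-DPAT 0.2 mg/kg (2 mL/kg). Total distance travelled recorded by infrared sensors over 30 min immediately after; 8–9 rats per group.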

[1] = Solubility of the compound in simulated gastric fluid at pH 1.2 at 25 degC; format: physicochemical
[2] = Solubility of the compound in fed state simulated intestinal fluid at pH 5.5 at 25 degC; format: physicochemical
In short: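 Solubility determined at 25 °C in fed state simulated intestinal fluid at pH 5.5.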

[3] = Solubility of the compound in water; format: physicochemical
In short: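 Measured on the dihydrochloride salt form, dissolved in water.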

[4] = Clearance in Sprague-Dawley rat at 0.5 mg/kg, iv after 24 hrs; format: ADME, organism-based; parameters: dose 0.5 mg/kg, route intravenous; settings: in vivo
In short: (§1)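 Male Sprague-Dawley rats given 0.5 mg/kg iv (2 mL/kg, 2.5% DMSO in glucosate solution), n=3, cassette dosing; blood collected at intervals up to 24 h, protein precipitation and LC-MS/MS quantification.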

[5] = Half life in Sprague-Dawley rat at 0.5 mg/kg, iv after 24 hrs; format: ADME, organism-based; parameters: dose 0.5 mg/kg, route intravenous; settings: in vivo; in short: as §1
[6] = Oral bioavailability in Sprague-Dawley rat at 1 mg/kg, po after 24 hrs; format: ADME, organism-based; settings: in vivo
In short: (§2)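 Male Sprague-Dawley rats dosed po at 1 mg/kg (10 mL/kg, 1% DMSO in aqueous 0.5% methocel), n=3, as a cassette with other compounds; blood sampled at intervals up to 24 h and analysed by protein precipitation then LC-MS/MS.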

[7] = Cmax in Sprague-Dawley rat at 1 mg/kg, po after 24 hrs; format: ADME, organism-based; parameters: dose 1 mg/kg, route oral; settings: in vivo; in short: as §2
[8] = AUC (0 to infinity) in Sprague-Dawley rat at 1 mg/kg, po after 24 hrs; format: ADME, organism-based; parameters: time infinity, dose 1 mg/kg, route oral; settings: plasma; in short: as §2
[9] = Ratio of drug level in brain to blood in Sprague-Dawley rat after 1 hr; format: ADME, tissue-based; settings: read-out: BBR
In short: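 Male Sprague-Dawley rats dosed iv at 0.5 mg/kg (2.5% DMSO in glucosate), n=3, as a cassette. At 1 h, CO2 anaesthesia, blood taken by heart puncture and brain removed. Both matrices analysed by protein precipitation and LC-MS/MS.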

[10] = target: T1, 5-hydroxytryptamine receptor 1A (Homo sapiens, UniProt P08908); assay: Displacement of [3H]WAY100635 from human recombinant 5-HT1A receptor expressed in CHO cells; format: cell-based
T1 sequence (P08908 whole entry): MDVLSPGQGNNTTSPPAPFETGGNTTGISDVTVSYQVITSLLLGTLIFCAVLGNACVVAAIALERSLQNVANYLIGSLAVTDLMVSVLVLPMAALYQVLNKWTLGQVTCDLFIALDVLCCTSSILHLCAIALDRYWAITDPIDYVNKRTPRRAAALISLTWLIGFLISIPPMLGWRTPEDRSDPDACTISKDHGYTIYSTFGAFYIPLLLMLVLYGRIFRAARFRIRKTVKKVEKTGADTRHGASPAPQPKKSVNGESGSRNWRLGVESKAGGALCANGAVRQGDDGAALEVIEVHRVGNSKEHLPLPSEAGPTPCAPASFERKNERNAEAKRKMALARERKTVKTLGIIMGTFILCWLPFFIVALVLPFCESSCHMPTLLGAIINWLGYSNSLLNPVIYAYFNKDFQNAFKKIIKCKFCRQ

[11] = target: T2, 5-hydroxytryptamine receptor 1B (Homo sapiens, UniProt P28222); assay: Displacement of [3H]5-HT from human recombinant 5-HT1B receptor expressed in CHO cells; format: cell-based
[12] = target: T3, 5-hydroxytryptamine receptor 1D (Homo sapiens, UniProt P28221); assay: Displacement of [3H]5-HT from human recombinant 5-HT1D receptor expressed in CHO cells; format: cell-based
[13] = target: Sodium-dependent serotonin transporter (Rattus norvegicus, UniProt P31652); assay: Inhibition of [3H]5-HT uptake at SERT in rat cortical synaptosomes; format: subcellular, Brain
[14] = target: T3, 5-hydroxytryptamine receptor 1D; assay: Inverse agonist activity at human recombinant 5-HT1D receptor expressed in CHO cells by [S35]GTPgammaS binding assay; format: functional, cell-based
In short: (§3)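 [35S]-GTPγS binding in membranes from 10^6 cells (HEK293 for 5-HT1A; CHO for 5-HT1B, 5-HT1D), preincubated 30 min at 30 °C with compound in 20 mM HEPES pH 7.4, 3 mM MgCl2, 100 mM NaCl, 10 μM GDP, 0.2 mM ascorbate. 100 pM [35S]-GTPγS added, 30 min more at 30 °C; nonspecific with 20 μM GTPγS; filtration and scintillation counting.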

[15] = target: T4, 5-hydroxytryptamine receptor 1A (Homo sapiens) (UniProt P08908); assay: Inverse agonist activity at human recombinant 5-HT1A receptor expressed in HEK293 cells by [S35]GTPgammaS binding assay; format: functional, cell-based; in short: as §3
T4 sequence (whole entry): T1 sequence (P08908 whole entry)

[16] = target: T2, 5-hydroxytryptamine receptor 1B; assay: Inverse agonist activity at human recombinant 5-HT1B receptor expressed in CHO cells by [S35]GTPgammaS binding assay; format: functional, cell-based; in short: as §3
[17] = target: Voltage-gated inwardly rectifying potassium channel KCNH2 (Homo sapiens, UniProt Q12809); assay: Displacement of [3H]dofetilide from human ERG by SPA
[18] = target: 5-hydroxytryptamine receptor 2A (Homo sapiens, UniProt P28223); assay: Binding affinity to human recombinant 5-HT2A receptor by radioligand displacement assay
[19] = target: 5-hydroxytryptamine receptor 2B (Homo sapiens, UniProt P41595); assay: Binding affinity to human recombinant 5-HT2B receptor by radioligand displacement assay
[20] = target: T5, 5-hydroxytryptamine receptor 2C (Homo sapiens, UniProt P28335); assay: Binding affinity to human recombinant 5-HT2C receptor by radioligand displacement assay
T5 sequence (P28335 whole entry): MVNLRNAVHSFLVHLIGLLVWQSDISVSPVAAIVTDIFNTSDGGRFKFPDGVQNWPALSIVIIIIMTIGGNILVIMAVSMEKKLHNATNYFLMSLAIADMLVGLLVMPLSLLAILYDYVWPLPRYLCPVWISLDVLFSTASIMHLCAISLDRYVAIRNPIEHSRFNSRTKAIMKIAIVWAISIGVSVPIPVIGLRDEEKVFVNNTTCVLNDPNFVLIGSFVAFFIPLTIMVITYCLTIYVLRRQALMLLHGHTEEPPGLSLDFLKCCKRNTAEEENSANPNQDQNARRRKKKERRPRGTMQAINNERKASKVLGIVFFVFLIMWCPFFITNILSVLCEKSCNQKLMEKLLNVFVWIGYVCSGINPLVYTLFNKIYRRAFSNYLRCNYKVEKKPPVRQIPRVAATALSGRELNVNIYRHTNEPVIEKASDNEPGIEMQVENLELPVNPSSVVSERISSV

[21] = target: 5-hydroxytryptamine receptor 6 (Homo sapiens, UniProt P50406); assay: Binding affinity to human recombinant 5-HT6 receptor by radioligand displacement assay
[22] = target: 5-hydroxytryptamine receptor 7 (Homo sapiens, UniProt P34969); assay: Binding affinity to human recombinant 5-HT7 receptor by radioligand displacement assay
D(2) dopamine receptor = D(2) dopamine receptor (Homo sapiens, UniProt P14416); assay: Binding affinity to human recombinant dopamine D2 receptor by radioligand displacement assay
D(3) dopamine receptor = D(3) dopamine receptor (Homo sapiens, UniProt P35462); assay: Binding affinity to human recombinant dopamine D3 receptor by radioligand displacement assay
[23] = target: T4, 5-hydroxytryptamine receptor 1A (Homo sapiens); assay: Intrinsic activity at human recombinant 5-HT1A receptor expressed in HEK293 cells by [S35]GTPgammaS binding assay relative to 5-HT; format: functional, cell-based; in short: as §3
[24] = target: T2, 5-hydroxytryptamine receptor 1B; assay: Intrinsic activity at human recombinant 5-HT1B receptor expressed in CHO cells by [S35]GTPgammaS binding assay relative to 5-HT; format: functional, cell-based; in short: as §3
[25] = target: T3, 5-hydroxytryptamine receptor 1D; assay: Intrinsic activity at human recombinant 5-HT1D receptor expressed in CHO cells by [S35]GTPgammaS binding assay relative to 5-HT; format: functional, cell-based; in short: as §3
Cytochrome P450 1A2 = Cytochrome P450 1A2 (Homo sapiens, UniProt P05177); assay: Inhibition of human recombinant CYP1A2
Cytochrome P450 2C9 = Cytochrome P450 2C9 (Homo sapiens, UniProt P11712); assay: Inhibition of human recombinant CYP2C9
Cytochrome P450 2C19 = Cytochrome P450 2C19 (Homo sapiens, UniProt P33261); assay: Inhibition of human recombinant CYP219
Cytochrome P450 2D6 = Cytochrome P450 2D6 (Homo sapiens, UniProt P10635); assay: Inhibition of human recombinant CYP2D6
Cytochrome P450 3A4 [26] = target: T6, Cytochrome P450 3A4 (Homo sapiens, UniProt P08684); assay: Inhibition of human recombinant CYP3A4
Cytochrome P450 3A4 [27] = target: T6, Cytochrome P450 3A4; assay: Inhibition of CYP3A4 in human liver microsomes using midazolam as probe
[28] = target: Alpha-1A adrenergic receptor (Rattus norvegicus, UniProt P43140); assay: Inhibition of rat adrenergic alpha1A receptor
[29] = target: Alpha-1B adrenergic receptor (Rattus norvegicus, UniProt P15823); assay: Inhibition of rat adrenergic Alpha-1B receptor
[30] = Protein binding in rat plasma at 1 ug/mL by equilibrium dialysis method
[31] = Plasma protein binding in dog at 1 ug/mL by equilibrium dialysis method
[32] = Plasma protein binding in human at 1 ug/mL by equilibrium dialysis method
Cytochrome P450 3A4 [33] = target: T6, Cytochrome P450 3A4; assay: Inhibition of CYP3A4 in human liver microsomes using atorvastatin as probe
Cytochrome P450 3A4 [34] = target: T6, Cytochrome P450 3A4; assay: Inhibition of CYP3A4 in human liver microsomes using nifedipine as probe

Chain of 5-hydroxytryptamine receptor 6 (P50406 whole entry): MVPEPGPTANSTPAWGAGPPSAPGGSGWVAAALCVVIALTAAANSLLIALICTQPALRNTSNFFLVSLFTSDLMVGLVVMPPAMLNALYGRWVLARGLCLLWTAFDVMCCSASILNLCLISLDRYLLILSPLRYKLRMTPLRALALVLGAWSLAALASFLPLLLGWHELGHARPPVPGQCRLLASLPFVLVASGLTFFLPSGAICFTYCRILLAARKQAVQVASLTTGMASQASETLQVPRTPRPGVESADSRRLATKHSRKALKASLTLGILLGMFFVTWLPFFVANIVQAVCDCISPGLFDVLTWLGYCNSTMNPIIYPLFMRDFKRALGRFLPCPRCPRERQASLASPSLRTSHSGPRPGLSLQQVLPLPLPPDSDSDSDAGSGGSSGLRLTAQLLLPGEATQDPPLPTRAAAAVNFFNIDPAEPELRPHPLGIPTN
Chain of 5-hydroxytryptamine receptor 7 (P34969 whole entry): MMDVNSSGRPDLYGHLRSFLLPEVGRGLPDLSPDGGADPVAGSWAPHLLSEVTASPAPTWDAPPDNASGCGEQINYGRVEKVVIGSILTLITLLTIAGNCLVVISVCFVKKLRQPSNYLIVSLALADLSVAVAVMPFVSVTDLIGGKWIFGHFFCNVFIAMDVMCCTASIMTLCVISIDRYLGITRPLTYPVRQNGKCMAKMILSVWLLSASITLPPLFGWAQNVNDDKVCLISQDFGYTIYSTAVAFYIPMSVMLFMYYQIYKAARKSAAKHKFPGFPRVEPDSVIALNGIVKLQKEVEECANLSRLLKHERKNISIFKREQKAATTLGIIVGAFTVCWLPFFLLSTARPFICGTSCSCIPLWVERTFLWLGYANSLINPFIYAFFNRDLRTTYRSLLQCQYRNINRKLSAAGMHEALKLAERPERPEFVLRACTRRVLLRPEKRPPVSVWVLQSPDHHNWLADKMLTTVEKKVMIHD
Chain of Voltage-gated inwardly rectifying potassium channel KCNH2 (Q12809 whole entry): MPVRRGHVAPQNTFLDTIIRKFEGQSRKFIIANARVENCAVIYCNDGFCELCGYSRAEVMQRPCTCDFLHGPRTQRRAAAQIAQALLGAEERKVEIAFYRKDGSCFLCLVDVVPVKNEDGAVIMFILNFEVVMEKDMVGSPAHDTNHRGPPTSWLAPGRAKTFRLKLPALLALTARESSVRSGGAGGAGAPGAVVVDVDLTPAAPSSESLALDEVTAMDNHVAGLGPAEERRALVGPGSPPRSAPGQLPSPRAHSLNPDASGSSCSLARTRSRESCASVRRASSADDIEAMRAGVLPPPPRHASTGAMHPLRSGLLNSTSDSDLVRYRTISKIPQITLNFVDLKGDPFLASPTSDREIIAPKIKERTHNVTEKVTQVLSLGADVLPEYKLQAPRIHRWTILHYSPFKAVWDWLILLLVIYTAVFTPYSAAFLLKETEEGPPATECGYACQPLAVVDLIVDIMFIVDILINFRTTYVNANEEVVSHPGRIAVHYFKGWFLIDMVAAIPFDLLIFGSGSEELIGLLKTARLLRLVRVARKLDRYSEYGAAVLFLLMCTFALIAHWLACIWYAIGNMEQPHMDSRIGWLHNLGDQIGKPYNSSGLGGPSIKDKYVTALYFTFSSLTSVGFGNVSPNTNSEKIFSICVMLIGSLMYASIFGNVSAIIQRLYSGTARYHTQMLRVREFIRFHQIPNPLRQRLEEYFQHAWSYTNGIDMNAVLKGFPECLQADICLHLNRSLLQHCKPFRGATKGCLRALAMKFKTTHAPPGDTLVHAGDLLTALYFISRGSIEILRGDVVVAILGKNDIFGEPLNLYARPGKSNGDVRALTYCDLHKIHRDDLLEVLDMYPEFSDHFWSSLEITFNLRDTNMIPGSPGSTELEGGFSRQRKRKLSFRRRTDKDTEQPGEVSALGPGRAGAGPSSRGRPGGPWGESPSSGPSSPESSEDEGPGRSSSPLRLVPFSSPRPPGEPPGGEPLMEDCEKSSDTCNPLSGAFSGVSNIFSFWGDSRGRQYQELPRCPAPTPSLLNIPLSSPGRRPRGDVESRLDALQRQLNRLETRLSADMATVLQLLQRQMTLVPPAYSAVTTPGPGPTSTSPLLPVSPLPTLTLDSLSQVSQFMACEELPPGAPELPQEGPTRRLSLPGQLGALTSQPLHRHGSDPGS
Chain of 5-hydroxytryptamine receptor 2A (P28223 whole entry): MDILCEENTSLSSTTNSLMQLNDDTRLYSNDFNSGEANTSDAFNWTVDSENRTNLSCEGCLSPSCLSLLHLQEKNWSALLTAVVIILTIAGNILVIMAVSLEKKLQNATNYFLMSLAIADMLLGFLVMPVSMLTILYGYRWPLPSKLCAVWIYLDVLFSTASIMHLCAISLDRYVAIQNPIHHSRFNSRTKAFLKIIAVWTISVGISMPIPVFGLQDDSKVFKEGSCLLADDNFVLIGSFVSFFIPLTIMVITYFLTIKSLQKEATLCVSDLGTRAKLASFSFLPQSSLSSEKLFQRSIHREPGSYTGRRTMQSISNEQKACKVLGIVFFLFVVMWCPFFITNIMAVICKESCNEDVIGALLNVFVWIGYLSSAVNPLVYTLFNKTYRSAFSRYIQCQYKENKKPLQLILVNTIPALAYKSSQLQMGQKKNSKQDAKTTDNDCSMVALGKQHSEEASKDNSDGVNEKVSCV
Chain of D(3) dopamine receptor (P35462 whole entry): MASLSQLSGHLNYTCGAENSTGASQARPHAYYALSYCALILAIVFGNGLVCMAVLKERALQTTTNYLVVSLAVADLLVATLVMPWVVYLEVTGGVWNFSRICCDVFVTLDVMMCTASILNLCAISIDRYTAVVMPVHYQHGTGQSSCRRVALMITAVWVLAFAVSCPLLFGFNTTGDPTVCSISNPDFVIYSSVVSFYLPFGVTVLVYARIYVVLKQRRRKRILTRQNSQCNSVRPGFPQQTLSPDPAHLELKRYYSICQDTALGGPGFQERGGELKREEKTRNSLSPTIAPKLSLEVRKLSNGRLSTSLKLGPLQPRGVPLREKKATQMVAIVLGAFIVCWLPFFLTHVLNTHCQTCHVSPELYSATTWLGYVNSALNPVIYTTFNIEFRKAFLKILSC
T6 sequence (P08684 whole entry): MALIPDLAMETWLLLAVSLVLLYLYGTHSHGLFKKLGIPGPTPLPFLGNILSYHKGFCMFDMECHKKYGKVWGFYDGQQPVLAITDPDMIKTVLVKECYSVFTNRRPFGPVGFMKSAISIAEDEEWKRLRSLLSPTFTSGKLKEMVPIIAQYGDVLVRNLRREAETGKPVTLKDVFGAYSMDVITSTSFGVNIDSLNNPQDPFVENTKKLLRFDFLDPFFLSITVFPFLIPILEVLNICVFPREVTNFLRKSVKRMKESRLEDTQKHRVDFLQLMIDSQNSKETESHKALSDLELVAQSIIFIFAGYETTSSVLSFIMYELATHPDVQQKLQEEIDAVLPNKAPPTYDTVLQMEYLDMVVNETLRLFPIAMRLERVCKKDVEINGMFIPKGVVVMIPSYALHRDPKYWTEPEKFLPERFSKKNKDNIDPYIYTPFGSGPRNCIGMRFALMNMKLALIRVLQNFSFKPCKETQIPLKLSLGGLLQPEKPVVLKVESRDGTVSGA
T3 sequence (P28221 whole entry): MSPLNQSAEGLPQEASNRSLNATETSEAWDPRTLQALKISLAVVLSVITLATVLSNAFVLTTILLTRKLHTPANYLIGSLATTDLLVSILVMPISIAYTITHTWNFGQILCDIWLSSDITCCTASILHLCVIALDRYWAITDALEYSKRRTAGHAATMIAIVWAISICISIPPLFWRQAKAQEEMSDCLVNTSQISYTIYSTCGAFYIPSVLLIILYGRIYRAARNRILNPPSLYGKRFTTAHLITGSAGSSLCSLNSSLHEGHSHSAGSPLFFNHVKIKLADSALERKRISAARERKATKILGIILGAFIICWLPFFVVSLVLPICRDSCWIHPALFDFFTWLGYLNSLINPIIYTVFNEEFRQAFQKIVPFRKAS
Chain of Sodium-dependent serotonin transporter (P31652 whole entry): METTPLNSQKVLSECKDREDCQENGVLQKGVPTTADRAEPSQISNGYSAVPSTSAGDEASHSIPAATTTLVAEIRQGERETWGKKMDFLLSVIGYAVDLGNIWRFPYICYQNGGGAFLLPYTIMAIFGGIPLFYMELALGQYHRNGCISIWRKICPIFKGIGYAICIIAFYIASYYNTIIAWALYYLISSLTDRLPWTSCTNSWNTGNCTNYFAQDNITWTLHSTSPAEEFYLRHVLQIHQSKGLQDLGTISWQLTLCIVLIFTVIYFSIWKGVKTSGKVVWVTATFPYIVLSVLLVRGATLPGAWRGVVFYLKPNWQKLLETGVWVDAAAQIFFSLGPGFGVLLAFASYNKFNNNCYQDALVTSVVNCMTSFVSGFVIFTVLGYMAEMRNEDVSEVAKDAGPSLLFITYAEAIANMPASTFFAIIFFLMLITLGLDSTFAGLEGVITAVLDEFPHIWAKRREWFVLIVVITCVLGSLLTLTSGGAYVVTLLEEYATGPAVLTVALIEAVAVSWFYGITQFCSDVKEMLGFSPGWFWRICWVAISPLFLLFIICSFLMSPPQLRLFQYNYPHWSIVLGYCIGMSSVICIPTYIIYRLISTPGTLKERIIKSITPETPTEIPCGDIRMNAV
T2 sequence (P28222 whole entry): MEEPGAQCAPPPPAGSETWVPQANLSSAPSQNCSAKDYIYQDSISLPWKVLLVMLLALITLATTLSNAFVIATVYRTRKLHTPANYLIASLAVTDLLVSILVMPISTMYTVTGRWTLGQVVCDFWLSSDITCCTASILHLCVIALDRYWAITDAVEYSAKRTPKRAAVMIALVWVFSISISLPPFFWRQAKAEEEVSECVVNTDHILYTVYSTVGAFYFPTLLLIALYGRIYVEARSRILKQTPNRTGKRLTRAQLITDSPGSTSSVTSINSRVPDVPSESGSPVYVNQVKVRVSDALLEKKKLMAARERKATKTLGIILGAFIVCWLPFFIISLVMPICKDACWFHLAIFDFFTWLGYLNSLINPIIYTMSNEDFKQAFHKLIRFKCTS

Row | solubility [1] [µg/mL] | solubility [2] [µg/mL] | solubility [3] [µg/mL] | clearance [4] [mL/min/kg] | half-life [5] [h] | bioavailability [6] [%] | Cmax [7] [ng/mL] | Ki [10] [nM] | Ki [11] [nM] | Ki [12] [nM] | Ki [13] [nM] | Ki [18] [nM] | Ki [19] [nM] | Ki [20] [nM] | Ki [21] [nM] | Ki [22] [nM] | Ki (D(2) dopamine receptor) [nM] | Ki (D(3) dopamine receptor) [nM] | Structure (SMILES) | ED50 (Rattus norvegicus) [mg/kg] | Ki [17] [nM] | further results
1 | > 10000 | 5000 | > 10000 | 10 | 4.6 | 51 | 98 | – | – | – | – | – | – | – | – | – | – | – | CC(=O)Nc1cccc(CCN2CCN(c3cccc4nc(C)ccc34)CC2)c1.Cl.Cl | 0.09 | – | AUC(0-inf) [8]: 893 ng·h/mL; Kp at 1 h [9]: 0.7
2 | – | – | – | – | – | – | – | 1 | 2.51 | 0.316 | 2000 | 79.4 | 126 | 794 | > 1000 | 79.4 | 398 | 100 | Cc1ccc2c(N3CCN(CCc4cccc(NC(=O)c5ccccc5)c4)CC3)cccc2n1 | – | 50.1 | Activity [14]: Active; Activity [15]: Active; Activity [16]: Active
3 | – | – | – | – | – | – | – | 3.98 | 3.16 | 0.316 | 2000 | > 6310 | > 6310 | > 10000 | 316 | 79.4 | 79.4 | 31.6 | Cc1ccc2c(N3CCN(CCc4cccc(NC(=O)Nc5ccccc5)c4)CC3)cccc2n1 | – | 316 | Intrinsic activity [23]: 0; Intrinsic activity [24]: 0; Intrinsic activity [25]: 0
4 | – | – | – | – | – | – | – | 2 | 1.26 | 0.158 | 501 | 316 | 398 | 794 | > 6310 | 39.8 | 316 | 126 | CCNC(=O)Nc1cccc(CCN2CCN(c3cccc4nc(C)ccc34)CC2)c1 | – | 631 | Intrinsic activity [23]: 0; Activity [14]: Active; Activity [16]: Active
5 | – | – | – | – | – | – | – | – | – | – | – | – | – | 1580 | > 5010 | – | – | – | Cc1ccc2c(N3CCN(CCc4cccc(N5CCNC5=O)c4)CC3)cccc2n1 [GSK163090] | – | 12600 | IC50 (Cytochrome P450 1A2): 96000 nM; IC50 (Cytochrome P450 2C9): 60000 nM; IC50 (Cytochrome P450 2C19): 76000 nM; IC50 (Cytochrome P450 2D6): 86000 nM; IC50 (Cytochrome P450 3A4 [26]): 67000 nM; IC50 (Cytochrome P450 3A4 [27]): 21000 nM; IC50 [28]: 25.1 nM; IC50 [29]: 25.1 nM; fraction unbound at 1 ug/mL [30]: 0.041; fraction unbound at 1 ug/mL [31]: 0.045; fraction unbound at 1 ug/mL [32]: 0.041; IC50 (Cytochrome P450 3A4 [33]): 21000 nM; IC50 (Cytochrome P450 3A4 [34]): 21000 nM
6 | > 10000 | 600 | > 10000 | 7 | 3.9 | 56 | 243 | – | – | – | – | – | – | – | – | – | – | – | Cc1ccc2c(N3CCN(CCc4cccc(NS(C)(=O)=O)c4)CC3)cccc2n1.Cl.Cl | 1 | – | AUC(0-inf) [8]: 1450 ng·h/mL; Kp at 1 h [9]: 0.5
